In ChEMBL document CHEMBL1147710, “Synthesis of (2E)-3-{2-[(substituted benzyl)oxy]phenyl}acrylaldehydes as novel anti-inflammatory agents” (Bioorg Med Chem Lett, 2006):

Experiments:
[1] = tested on: Neutrophil; experiment: Inhibition of PMA-induced superoxide formation in Sprague-Dawley rat neutrophil at 30 uM; assay type: functional
In short: (§1)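 Superoxide generation by rat (Sprague Dawley) neutrophils stimulated with PMA at 3 nM. Test range 1–30 µM. Readout is superoxide formed in nmol/10⁶ cells/30 min, with percent inhibition versus control. N = 3.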

[2] = tested on: Neutrophil; experiment: Inhibition of fMLP-induced superoxide formation in Sprague-Dawley rat neutrophil at 10 uM; assay type: functional
In short: (§2)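 Rat (Sprague Dawley) neutrophils were stimulated with fMLP (0.3 µM) plus cytochalasin B (5 µg/mL). Superoxide formed was reported as nmol/10⁶ cells/30 min and percent inhibition versus control. IC50 was derived from the […] concentration series. N = 3.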

[3] = tested on: Neutrophil; experiment: Formation of fMLP-induced superoxide in Sprague-Dawley rat neutrophil at 1 uM per 10^6 cells after 30 min; assay type: functional; in short: as §2
[4] = tested on: Neutrophil; experiment: Formation of PMA-induced superoxide in Sprague-Dawley rat neutrophil at 10 uM per 10^6 cells after 30 min; assay type: functional; in short: as §1
[5] = tested on: Neutrophil; experiment: Formation of PMA-induced superoxide in Sprague-Dawley rat neutrophil at 30 uM per 10^6 cells after 30 min; assay type: functional; in short: as §1
[6] = tested on: Neutrophil; experiment: Inhibition of fMLP-induced superoxide formation in Sprague-Dawley rat neutrophil at 1 uM; assay type: functional; in short: as §2
[7] = tested on: Neutrophil; experiment: Formation of fMLP-induced superoxide in Sprague-Dawley rat neutrophil at 3 uM per 10^6 cells after 30 min; assay type: functional; in short: as §2
[8] = tested on: Neutrophil; experiment: Inhibition of PMA-induced superoxide formation in Sprague-Dawley rat neutrophil at 10 uM; assay type: functional; in short: as §1
[9] = tested on: Neutrophil; experiment: Inhibition of fMLP-induced superoxide formation in Sprague-Dawley rat neutrophil; assay type: functional, cell-based; in short: as §2
[10] = tested on: Neutrophil; experiment: Inhibition of fMLP-induced superoxide formation in Sprague-Dawley rat neutrophil at 3 uM; assay type: functional; in short: as §2
[11] = tested on: Neutrophil; experiment: Formation of fMLP-induced superoxide in Sprague-Dawley rat neutrophil at 10 uM per 10^6 cells after 30 min; assay type: functional; in short: as §2
[12] = tested on: Neutrophil; experiment: Formation of fMLP-induced superoxide in Sprague-Dawley rat neutrophil at 30 uM per 10^6 cells after 30 min; assay type: functional; in short: as §2
[13] = tested on: Neutrophil; experiment: Inhibition of fMLP-induced superoxide formation in Sprague-Dawley rat neutrophil at 30 uM; assay type: functional; in short: as §2
[14] = tested on: Neutrophil; experiment: Increase in cAMP level in Sprague-Dawley rat neutrophil; assay type: functional, cell-based
In short: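 Neutrophils were treated for 10 min with the indicated concentrations, with DMSO giving the basal level. Cellular cAMP was measured by enzyme immunoassay kit. Values are means SD of three experiments.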

[15] = tested on: Neutrophil; experiment: Formation of fMLP-induced superoxide in Sprague-Dawley rat neutrophil at 5 uM per 10^6 cells after 30 min; assay type: functional
[16] = tested on: Neutrophil; experiment: Inhibition of fMLP-induced superoxide formation in Sprague-Dawley rat neutrophil at 5 uM; assay type: functional
[17] = tested on: Neutrophil; experiment: Formation of PMA-induced superoxide in Sprague-Dawley rat neutrophil at 1 uM per 10^6 cells after 30 min; assay type: functional; in short: as §1
[18] = tested on: Neutrophil; experiment: Formation of PMA-induced superoxide in Sprague-Dawley rat neutrophil at 3 uM per 10^6 cells after 30 min; assay type: functional; in short: as §1
[19] = tested on: Neutrophil; experiment: Inhibition of PMA-induced superoxide formation in Sprague-Dawley rat neutrophil at 3 uM; assay type: functional; in short: as §1
[20] = tested on: Neutrophil; experiment: Inhibition of PMA-induced superoxide formation in Sprague-Dawley rat neutrophil; assay type: functional, cell-based; in short: as §1
[21] = tested on: Neutrophil; experiment: Inhibition of PMA-induced superoxide formation in Sprague-Dawley rat neutrophil at 1 uM; assay type: functional; in short: as §1

O=C/C=C/c1ccccc1OCc1ccc(Cl)c(Cl)c1
inhibition at 30 µM [1]: -51.1% | inhibition at 10 µM [2]: 79.8% | Activity [3]: 2.56 nmol | Activity [4]: 7.77 nmol | Activity [5]: 11.4 nmol | inhibition at 1 µM [6]: 11.7% | Activity [7]: 2.03 nmol | inhibition at 10 µM [8]: 1.9% | IC50 [9]: 4.3 µM | inhibition at 3 µM [10]: 29.4% | Activity [11]: 0.6 nmol

COc1ccc(OCc2ccccc2Cl)c(/C=C/C=N/O)c1
inhibition at 30 µM [1]: -44.4% | inhibition at 10 µM [2]: 40.4% | Activity [4]: 5.27 nmol | Activity [5]: 7.62 nmol | Activity [12]: 0.78 nmol | Activity [7]: 2.45 nmol | inhibition at 10 µM [8]: 1.5% | inhibition at 30 µM [13]: 77.7% | IC50 [9]: 9.5 µM | inhibition at 3 µM [10]: 29.5% | Activity [11]: 2.09 nmol

O=C/C=C/c1ccccc1OCc1ccc(Cl)cc1Cl
inhibition at 30 µM [1]: -29.8% | inhibition at 10 µM [2]: 24.4% | Activity [4]: 9.29 nmol | Activity [5]: 9.84 nmol | Activity [12]: 1.76 nmol | inhibition at 10 µM [8]: -22.7% | inhibition at 30 µM [13]: 39.9% | Activity [11]: 2.16 nmol

COc1ccc(OCc2ccc(Cl)cc2)c(/C=C/C=N/O)c1
inhibition at 30 µM [1]: -132% | inhibition at 10 µM [2]: 27.9% | Activity [4]: 11.9 nmol | Activity [5]: 12.1 nmol | Activity [12]: 2.41 nmol | inhibition at 10 µM [8]: -124% | inhibition at 30 µM [13]: 31.6% | Activity [11]: 2.53 nmol

O=C/C=C/c1ccccc1OCc1c(Cl)cccc1Cl
inhibition at 30 µM [1]: -59.2% | inhibition at 10 µM [2]: 40.3% | Activity [4]: 11.4 nmol | Activity [5]: 12 nmol | Activity [12]: 1.54 nmol | inhibition at 10 µM [8]: -50.6% | inhibition at 30 µM [13]: 46.8% | Activity [11]: 1.71 nmol

O=C/C=C/c1ccccc1OCc1cccc(Cl)c1
inhibition at 30 µM [1]: -18.7% | inhibition at 10 µM [2]: 65.7% | Activity [4]: 9.85 nmol | Activity [5]: 9.06 nmol | Activity [12]: 0.34 nmol | Activity [7]: 2 nmol | inhibition at 10 µM [8]: -30.1% | inhibition at 30 µM [13]: 88% | IC50 [9]: 5.9 µM | inhibition at 3 µM [10]: 31.2% | Activity [11]: 0.99 nmol

O=C/C=C/c1ccccc1OCc1ccccc1
inhibition at 30 µM [1]: -23.6% | inhibition at 10 µM [2]: 63.7% | Activity [4]: 8.61 nmol | Activity [5]: 9.39 nmol | Activity [12]: 0.48 nmol | Activity [7]: 1.96 nmol | inhibition at 10 µM [8]: -13.5% | inhibition at 30 µM [13]: 83.2% | IC50 [9]: 6.4 µM | inhibition at 3 µM [10]: 31.8% | Activity [11]: 1.05 nmol

O=C/C=C/c1ccccc1OCc1cccc(Cl)c1Cl
inhibition at 30 µM [1]: 17.3% | inhibition at 10 µM [2]: 17.4% | Activity [4]: 6.72 nmol | Activity [5]: 6.29 nmol | Activity [12]: 1.75 nmol | inhibition at 10 µM [8]: 11.2% | inhibition at 30 µM [13]: 39.9% | Activity [11]: 2.39 nmol

O=C/C=C/c1ccccc1OCc1ccccc1F
inhibition at 30 µM [1]: -29.4% | inhibition at 10 µM [2]: 75.1% | Activity [4]: 9.45 nmol | Activity [5]: 9.82 nmol | Activity [12]: 0.35 nmol | Activity [7]: 1.48 nmol | inhibition at 10 µM [8]: -24.1% | inhibition at 30 µM [13]: 87.6% | IC50 [9]: 3.3 µM | inhibition at 3 µM [10]: 47.5% | Activity [11]: 0.72 nmol

O=C/C=C/c1ccccc1OCc1ccccc1Cl
inhibition at 30 µM [1]: -10.9% | inhibition at 10 µM [2]: 71.4% | Activity [4]: 9.86 nmol | Activity [5]: 8.39 nmol | Activity [12]: 0.29 nmol | Activity [7]: 1.69 nmol | inhibition at 10 µM [8]: -30.1% | inhibition at 30 µM [13]: 89.7% | IC50 [9]: 4.4 µM | inhibition at 3 µM [10]: 40.1% | Activity [11]: 0.82 nmol

COc1ccc(OCc2ccccc2)c(/C=C/C=N/O)c1
inhibition at 30 µM [1]: -29.4% | inhibition at 10 µM [2]: 70% | Activity [4]: 4.97 nmol | Activity [5]: 6.9 nmol | Activity [12]: 0.48 nmol | Activity [7]: 2.03 nmol | inhibition at 10 µM [8]: 7.6% | inhibition at 30 µM [13]: 86% | IC50 [9]: 4.3 µM | inhibition at 3 µM [10]: 41.9% | Activity [11]: 1.05 nmol

O=Cc1ccccc1OCc1ccccc1
inhibition at 10 µM [2]: 40.6% | Activity [12]: 0.62 nmol | Activity [14]: Dose-dependent effect | Activity [7]: 1.01 nmol | inhibition at 30 µM [13]: 60.8% | IC50 [9]: 15.6 µM | inhibition at 3 µM [10]: 36.1% | Activity [11]: 0.86 nmol

COc1ccc(COc2ccccc2/C=C/C=O)cc1
inhibition at 30 µM [1]: -22.2% | inhibition at 10 µM [2]: 71.3% | Activity [4]: 9.45 nmol | Activity [5]: 9.28 nmol | Activity [12]: 0.33 nmol | Activity [7]: 1.58 nmol | inhibition at 10 µM [8]: -24.5% | inhibition at 30 µM [13]: 88.2% | IC50 [9]: 3.8 µM | inhibition at 3 µM [10]: 44.6% | Activity [11]: 0.81 nmol

CN1CCN(CCCN2c3ccccc3Sc3ccc(C(F)(F)F)cc32)CC1 [TRIFLUOPERAZINE]
Activity [15]: 2.1 nmol | inhibition at 10 µM [2]: 79.5% | inhibition at 5 µM [16]: 24.2% | Activity [17]: 5.48 nmol | Activity [18]: 3.4 nmol | Activity [7]: 2.8 nmol | inhibition at 3 µM [19]: 55.4% | inhibition at 10 µM [8]: 83.3% | IC50 [20]: 2.7 µM | IC50 [9]: 6.6 µM | inhibition at 3 µM [10]: 1.7% | Activity [11]: 0.54 nmol | inhibition at 1 µM [21]: 27.6%

Cc1ccc(COc2ccccc2/C=C/C=O)cc1
inhibition at 30 µM [1]: -25.8% | inhibition at 10 µM [2]: 45.1% | Activity [4]: 8.53 nmol | Activity [5]: 9.51 nmol | Activity [12]: 0.78 nmol | Activity [7]: 2.24 nmol | inhibition at 10 µM [8]: -13.2% | inhibition at 30 µM [13]: 73.2% | IC50 [9]: 11 µM | inhibition at 3 µM [10]: 21.9% | Activity [11]: 1.57 nmol

COc1ccc(OCc2ccccc2)c(/C=C/C=O)c1
inhibition at 30 µM [1]: -20.9% | inhibition at 10 µM [2]: 81.2% | Activity [3]: 2.09 nmol | Activity [4]: 9.42 nmol | Activity [5]: 9.19 nmol | inhibition at 1 µM [6]: 26.7% | Activity [7]: 1.37 nmol | inhibition at 10 µM [8]: -24% | IC50 [9]: 2.6 µM | inhibition at 3 µM [10]: 52.2% | Activity [11]: 0.53 nmol

O=C/C=C/c1ccccc1OCc1cccc(F)c1
inhibition at 30 µM [1]: -23.7% | inhibition at 10 µM [2]: 73% | Activity [4]: 8.07 nmol | Activity [5]: 9.38 nmol | Activity [12]: 0.46 nmol | Activity [7]: 1.7 nmol | inhibition at 10 µM [8]: -6.2% | inhibition at 30 µM [13]: 83.9% | IC50 [9]: 4.5 µM | inhibition at 3 µM [10]: 40.3% | Activity [11]: 0.76 nmol

COc1ccc(OCc2cccc(Cl)c2)c(/C=C/C=O)c1
inhibition at 30 µM [1]: -31.2% | inhibition at 10 µM [2]: 77.7% | Activity [3]: 2.54 nmol | Activity [4]: 10.3 nmol | Activity [5]: 9.96 nmol | inhibition at 1 µM [6]: 11.4% | Activity [7]: 1.82 nmol | inhibition at 10 µM [8]: -35.7% | IC50 [9]: 4.2 µM | inhibition at 3 µM [10]: 36.8% | Activity [11]: 0.67 nmol

O=C/C=C/c1ccccc1OCc1ccc(Cl)cc1
inhibition at 30 µM [1]: -22% | inhibition at 10 µM [2]: 63.1% | Activity [4]: 9.41 nmol | Activity [5]: 9.26 nmol | Activity [12]: 0.37 nmol | Activity [7]: 2.23 nmol | inhibition at 10 µM [8]: -23.9% | inhibition at 30 µM [13]: 86.9% | IC50 [9]: 7.4 µM | inhibition at 3 µM [10]: 22.4% | Activity [11]: 1.05 nmol

COc1ccc(OCc2ccc(Cl)cc2)c(/C=C/C=O)c1
inhibition at 30 µM [1]: -25.5% | inhibition at 10 µM [2]: 27.1% | Activity [4]: 9.39 nmol | Activity [5]: 9.55 nmol | Activity [12]: 1.9 nmol | inhibition at 10 µM [8]: -23.3% | inhibition at 30 µM [13]: 33.4% | Activity [11]: 2.1 nmol

COc1ccc(OCc2ccccc2Cl)c(/C=C/C=O)c1
inhibition at 30 µM [1]: -26.9% | inhibition at 10 µM [2]: 34.3% | Activity [4]: 8.94 nmol | Activity [5]: 9.63 nmol | Activity [12]: 1.69 nmol | inhibition at 10 µM [8]: -17.5% | inhibition at 30 µM [13]: 40.9% | Activity [11]: 1.89 nmol
